Assay [1] in a line: Displacement of [3H]ditolylguanidine from sigma 2 receptor in rat liver membrane by competitive binding assay. In kind it is cell membranes. In short, it runs like this:
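Sigma-2 competition binding used rat liver membranes with [3H]ditolylguanidine as radioligand. 10 µM dextrallorphan was present to mask sigma-1 sites. Ki was derived by Cheng–Prusoff from at least three independent experiments, each in triplicate, and is reported as mean ± SD.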

For assay [2], the target named is Sigma non-opioid intracellular receptor 1 (Rattus norvegicus, UniProt Q9R0C9). The experiment in a line: Displacement of (+)-[3H]pentazocine from sigma 1 receptor in rat brain membranes by competitive binding assay. The format is cell membranes. A digest of the protocol:
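Sigma-1 competition binding used rat brain membranes as receptor material with (+)-[3H]pentazocine as radioligand. Ki was derived by Cheng–Prusoff from at least three independent experiments, each in triplicate, and is reported as mean ± SD.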

Usually Ki stands for a measure of affinity in units of concentration, obtained from inhibition or displacement. Read a high Ki as lower affinity.

Molecules are shown by their SMILES.

Sequence of Sigma non-opioid intracellular receptor 1 (Q9R0C9 whole entry): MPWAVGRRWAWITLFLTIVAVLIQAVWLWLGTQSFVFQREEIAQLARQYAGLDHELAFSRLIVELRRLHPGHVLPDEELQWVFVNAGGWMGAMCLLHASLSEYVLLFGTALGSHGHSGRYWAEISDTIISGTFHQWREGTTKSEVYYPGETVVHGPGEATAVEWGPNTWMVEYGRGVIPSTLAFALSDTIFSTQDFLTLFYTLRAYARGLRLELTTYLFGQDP

On to `Ic1ccc(CN2CCN(Cc3ccc4c(c3)OCO4)CC2)cc1`, for which the Ki came to 61.1 nM in assay [1] and 0.8 nM in assay [2].
For the compound `Brc1ccc(CN2CCN(Cc3ccc4c(c3)OCO4)CC2)cc1`, the Ki in assay [1] was 40.5 nM; in assay [2], 0.78 nM.

The record behind these values is ChEMBL document CHEMBL1772977, “Synthesis and biological evaluation of novel 4-benzylpiperazine ligands for sigma-1 receptor imaging” (Bioorg Med Chem, 2011).
